# Source: PubChem BioAssay
# Rows were chosen to be rich in hits. Some 2.3% of all compounds tested hit in one or more screens of this group.
# TRPC4 potent: positive allosteric modulators of TRPC4, primary screen, cell-based, mouse TRPC4beta, HEK293 mu-opioid, Fluo-4 calcium | Short transient receptor potential channel 4 (Mus musculus), Q9QUQ5 | DAMGO EC20, Fluo-4 Ca2+ flux; hits give high values | B-score at 10 µM | hit rate 0.42% among 310,000;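 active = B-score of calcium response area above 5 SD of library B-scores, with initial fluorescence ratio within 5 SD of library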;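 also: B-score of integrated fluorescence ratio over time as area under calcium response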
# FID counter: compounds displacing fluorescent DNA intercalator, primary screen, artefact control for HCV NS3 helicase inhibitor project, biochemical, FID fluorescence; DNA fluorescent intercalator displacement; AID 1845, 2009; hit rate 0.17% among 290,000; inhibition, % at 7.9 µM; in the data active = inhibition above about 37%;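 also: 0% = vehicle and 100% = reference compound; higher means more ethidium bromide displaced from hairpin DNA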
# TRPC6 inhibitor: mouse TRPC6 channel inhibitors, primary screen, cell-based, HEK293, membrane potential dye | B-score at 10 µM | Short transient receptor potential channel 6 (Mus musculus), Q61143 | ACh-evoked depolarization; hits give low values | hit rate 1.1% among 310,000;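 active = B-score under library mean minus 3 SD, initial fluorescence not abnormally high, positive integrated signal ratio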;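 also: B-score derived from integrated fluorescence ratio over the kinetic read; more negative B-score means stronger inhibition of depolarization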
# TRPC4 inh: inhibitors of mouse TRPC4 channel, primary screen, Fluo4 calcium, HEK293 TRPC4beta/mu-opioid cells; hit rate 0.39% among 300,000; B-score at 10 µM; DAMGO-evoked Fluo4 calcium flux; hits give low values; Short transient receptor potential channel 4 (Mus musculus), Q9QUQ5;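 active = B-score over 3 SD under the library average, no early fluorescence shift, positive overall ratio signal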
#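 Assay system: HEK293 cells with stable TRPC4beta plus mu-opioid receptor expression; Probe or stimulus: DAMGO in two steps, submaximal then maximal; Dosing: single-point compound dosing; Measured by: Fluo4 calcium-dye fluorescence, kinetic read; Read-out basis: B score from integrated Fluo4 fluorescence ratio.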
# TRPC6 act: mouse TRPC6 channel activators, primary screen, cell-based, HEK293, membrane potential dye. Short transient receptor potential channel 6 (Mus musculus), Q61143. hit rate 0.13% among 310,000. B-score at 10 µM. HEK293-TRPC6 membrane potential dye fluorescence; hits give high values. AID 2550, 2010;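 active = B-score of the integrated fluorescence ratio above library mean plus 3 SD, and starting fluorescence ratio within library mean plus 5 SD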;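 also: higher score means more depolarization so channel activation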
# TRPC4 act: activators of mouse TRPC4 channel, primary screen, Fluo4 calcium, HEK293 TRPC4beta/mu-opioid cells; B-score at 10 µM; hit rate 0.49% among 310,000; Fluo4 calcium fluorescence; hits give high values;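 active = B-score above 5 SD of library B-scores, and initial fluorescence ratio not above library mean plus 5 SD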;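 also: positive B-score marks a calcium rise read as TRPC4 activation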
#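 Test system: HEK293 cells stably co-expressing mouse TRPC4beta and mu-opioid receptor | Schedule: Fluo4 dye loading 45 min at room temperature, 110 s recording | Measured by: Kinetic Fluo4 calcium fluorescence, 5 s baseline at 1 Hz | Evaluation: B score of integrated ratio | Controls: Buffer (low) and maximal DAMGO (high)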
# TRPC4 sel inh 2: second selectivity test of TRPC6 inhibitors: effect on mouse TRPC4; hit rate 42% among 920; shares compounds with TRPC6 inhibitor; AID 2776; inhibition, % at 10 µM; HEK293 TRPC4/MOR, membrane potential dye fluorescence; channel activated by saturating DAMGO dose;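 active = compounds whose fluorescence signal differed from control wells by over 3 SD, either direction, in both duplicate plates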
# TRPC4 spec: mouse TRPC4 modulation by TRPC6 hits, confirmation, selectivity assay for TRPC6 inhibitor project, cell-based, HEK293 TRPC4/mu-opioid, membrane potential dye; shares compounds with TRPC6 inhibitor; membrane potential fluorescence; activity change, negative = inhibition, % at 10 µM; hit rate 61% among 920;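 active = rise or fall in signal beyond 3 SD of buffer-only wells in both replicate plates, either sign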;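 also: integrated kinetic ratio of fluorescence range over baseline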
# HEK293 MPD ctr 2-1: nonspecific membrane potential effects, parental HEK293, confirmation, counter-screen for TRPC6 inhibitor project, cell-based, second counter screen; shares compounds with TRPC6 inhibitor; parental HEK293 membrane potential dye fluorescence; maximal acetylcholine challenge after compound addition; signal change vs control, % at 10 µM; hit rate 31% among 920;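 active = membrane potential signal moving either way by over 3 SD of the maximum-effect control, in both duplicate plates, meaning non-specific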
# HEK293 MPD ctr-1: membrane potential modulation in parental HEK293, confirmation, counter-screen for TRPC6 inhibitor project, cell-based. shares compounds with TRPC6 inhibitor. membrane potential signal change, % at 10 µM. parental HEK293 membrane potential dye fluorescence. hit rate 60% among 920;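 active = membrane potential signal shifting up or down by more than 3 SD of buffer-only wells, on both duplicate plates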
# HEK293 MPD ctr-2: parental HEK293 membrane potential modulation, confirmation, counter-screen for TRPC6 modulator project, cell-based; shares compounds with TRPC6 inhibitor; membrane potential dye fluorescence; membrane potential signal change, % at 10 µM; hit rate 51% among 2,400; AID 488924, 2010;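 active = membrane potential signal moves up or down beyond 5 SD from buffer-only wells, on both duplicate plates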
# HEK293 MPD ctr 2-2: parental HEK293 nonspecific activity of TRPC6 modulators, second screen; membrane potential dye fluorescence; after compound, maximal acetylcholine stimulation; AID 488926; shares compounds with TRPC6 inhibitor; inhibition, % at 10 µM; hit rate 14% among 2,400;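 active = membrane potential signal drops by more than 5 SD from the mean control signal, in both duplicate plates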;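 also: plate controls were acetylcholine ECmax control wells for no effect and buffer only wells for full effect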
# TRPC4 ctr mod: TRPC4 modulation by TRPC6 hit compounds, confirmation, selectivity assay for TRPC6 modulator project, cell-based, HEK293 TRPC4/mu-opioid, membrane potential dye, mouse. AID 488927, 2010. hit rate 69% among 2,400. shares compounds with TRPC6 inhibitor. membrane potential fluorescence. percent change from control (negative = decrease, positive = increase), % at 10 µM;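 active = membrane potential signal moved up or down beyond 5 SD of buffer control wells, in both duplicate plates, actives on both sides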;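 also: plate controls were assay buffer wells for no effect and DAMGO maximal-effect wells for full effect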
# TRPC4/MOR inh 2: second selectivity test of TRPC6 modulators against mouse TRPC4. shares compounds with TRPC6 inhibitor. HEK293 TRPC4/mu-opioid, membrane potential dye fluorescence; stimulated with maximal-effect DAMGO. inhibition, % at 10 µM. hit rate 55% among 2,400;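 active = drop in membrane potential signal beyond 5 SD of the control wells in both duplicate plates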;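 also: TRPC4 counter screen for TRPC6 hits run under conditions tuned for TRPC6 not TRPC4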
# TRPC6 block conf: mouse TRPC6 channel inhibitors, confirmation, HEK293 cells, membrane potential dye, duplicate; shares compounds with TRPC6 inhibitor; ACh-evoked depolarization; inhibition, % at 10 µM; hit rate 43% among 3,300; AID 488960, 2010;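 active = fluorescence ratio falls more than 5 SD below the full-stimulation control mean, in both duplicate runs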;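 also: integrated fluorescence ratio of peak minus minimum over baseline after agonist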
# TRPC6 act conf: mouse TRPC6 channel activators, confirmation, HEK293 cells, membrane potential dye, duplicate. shares compounds with TRPC6 inhibitor. HEK293-TRPC6 membrane potential dye fluorescence, FDSS. activation, % at 10 µM. hit rate 11% among 2,800;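 active = ratio signal rise beyond 5 SD above unstimulated control wells' mean, seen in both duplicate runs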;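 also: plate controls were buffer EC0 wells for no effect and acetylcholine ECmax response for full effect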
# * hit, by the source's call; i = inactive; / = no result shown.
SMILES,TRPC4 potent,FID counter,TRPC6 inhibitor,TRPC4 inh,TRPC6 act,TRPC4 act,TRPC4 sel inh 2,TRPC4 spec,HEK293 MPD ctr 2-1,HEK293 MPD ctr-1,HEK293 MPD ctr-2,HEK293 MPD ctr 2-2,TRPC4 ctr mod,TRPC4/MOR inh 2,TRPC6 block conf,TRPC6 act conf
CC(C)C(=O)NNc1ccc(C(F)(F)F)cn1,i,-3.5,i,i,i,i,/,/,/,/,/,/,/,/,/,/
Cc1cccc(N(C(=O)c2snc(C(N)=O)c2N)C(C(=O)NC2CCCC2)c2ccco2)c1 (configuration not stated),i,-33.4,i,i,i,i,/,/,/,/,/,/,/,/,/,/
CC(C)c1ccc(OCC(=O)Nc2c3c(nn2C(C)(C)C)CS(=O)(=O)C3)cc1,i,/,i,i,i,i,/,/,/,/,/,/,/,/,/,/
c1coc(CNc2ncnc3sc4c(c23)CCCCC4)c1,i,-17.0,i,i,i,i,/,/,/,/,/,/,/,/,/,/
COc1ccc2c(c1)Sc1ccccc1N2CCN(C)C,i,14.0,-5.08*,i,i,50*,/,/,/,/,i,i,39.0%*,82.5%*,51.5%*,i
CC1(C)Cc2nc3oc4c(=O)n(CC(=O)Nc5ccc(Cl)cc5)cnc4c3cc2CO1,i,-0.9,-8.32*,i,i,i,i,i,i,i,/,/,/,/,i,i
Cc1ccc(-c2n[nH]c(=S)n2Cc2ccccc2)cc1,i,-21.8,-5.04*,i,i,i,/,/,/,/,i,i,i,i,i,i
c1cnc2ccc(C(c3nnnn3C3CCCC3)N3CCSCC3)cc2c1 (configuration not stated),i,-22.5,-6.24*,i,19.3*,i,/,/,/,/,120.0%*,i,31.5%*,i,98.0%*,147.5%*
Cc1c(C)n(Cc2ccc(Cl)cc2)c2ccc(C(=O)NCCN3CCOCC3)cc12,i,0.8,i,i,i,i,/,/,/,/,/,/,/,/,/,/
O=C(O)c1cc(Br)ccc1NS(=O)(=O)c1cccc2nsnc12,i,-32.9,i,i,12.8*,i,/,/,/,/,i,i,15.5%*,i,i,33.5%*
CCN(CC)CCNC(C(=O)Nc1cccc(C(C)=O)c1)c1ccccc1 (configuration not stated),i,24.9,-6.76*,i,i,i,/,/,/,/,i,i,i,i,i,i
Cc1cc(C)c(S(=O)(=O)c2ccccc2C(C)C)c(=O)[nH]1,i,-8.5,i,i,i,i,/,/,/,/,/,/,/,/,/,/
COc1ccccc1C(=O)N/C(=C\c1cn(C)c2ccccc12)C(=O)NCCCn1ccnc1,i,4.5,i,i,i,i,/,/,/,/,/,/,/,/,/,/
CCOC(=O)c1nnn2c1nc(N1CCN(C)CC1)c1ccccc12,i,-0.1,-8.43*,i,i,i,/,/,/,/,-238.5%*,73.5%*,-42.0%*,53.0%*,61.0%*,i
CN(C)CCCN1c2ccccc2Sc2ccccc21,i,13.7,-6.39*,i,i,i,/,/,/,/,i,i,i,58.0%*,44.5%*,i
O=C(COC(=O)c1c(Cl)cccc1Cl)NC1CCCCC1,i,-17.7,i,i,12*,i,/,/,/,/,121.0%*,i,23.5%*,i,/,171.0%*
CN(C)c1ccc(C(C(=O)NC2CCCC2)N(C(=O)c2csnn2)C2CC2)cc1 (configuration not stated),i,-20.9,i,i,i,i,/,/,/,/,/,/,/,/,/,/
OC(C#CCCN1CCCCC1)(c1ccccc1)C1CCCCC1 (configuration not stated),i,13.3,-7.45*,i,i,i,i,23.4%*,i,14.9%*,/,/,/,/,75.4%*,/
O=C(CSc1ncccn1)N1CCN(C(c2ccccc2)c2ccccc2)CC1,i,-29.4,-7.88*,i,i,i,i,1.9%*,i,1.4%*,/,/,/,/,76.0%*,/
CN(C)S(=O)(=O)c1ccc(C(=O)Nc2nnc(-c3ccc4c(c3)CCCC4)o2)cc1,i,-1.0,-5.56*,i,i,i,/,/,/,/,i,i,i,i,i,i
